Test results published in ChEMBL document CHEMBL1153305, “Preparation and characterization of N-(3-pyridinyl) spirocyclic diamines as ligands for nicotinic acetylcholine receptors” (Bioorg Med Chem Lett, 2009).
Active and inactive are the calls of the source. No cut-off for these calls is given here.

How the values were obtained:
Mus musculus [1] = assay: Analgesic activity in mouse at 62 umol/kg, ip; type: functional, organism-based
Summary of the method: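 Mouse hot plate analgesia model. The compound was given ip, with 62 μmol/kg as the highest dose tested.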

[2] = molecular target: Neuronal acetylcholine receptor; alpha4/beta2 (Rattus norvegicus, UniProt P09483+P12390); assay: Displacement of [3H]cytisine from alpha4beta2 nAChR in rat brain membrane; type: cell membranes
Neuronal acetylcholine receptor; alpha4/beta2 (Rattus norvegicus, UniProt P09483+P12390), sequence (P09483 whole entry): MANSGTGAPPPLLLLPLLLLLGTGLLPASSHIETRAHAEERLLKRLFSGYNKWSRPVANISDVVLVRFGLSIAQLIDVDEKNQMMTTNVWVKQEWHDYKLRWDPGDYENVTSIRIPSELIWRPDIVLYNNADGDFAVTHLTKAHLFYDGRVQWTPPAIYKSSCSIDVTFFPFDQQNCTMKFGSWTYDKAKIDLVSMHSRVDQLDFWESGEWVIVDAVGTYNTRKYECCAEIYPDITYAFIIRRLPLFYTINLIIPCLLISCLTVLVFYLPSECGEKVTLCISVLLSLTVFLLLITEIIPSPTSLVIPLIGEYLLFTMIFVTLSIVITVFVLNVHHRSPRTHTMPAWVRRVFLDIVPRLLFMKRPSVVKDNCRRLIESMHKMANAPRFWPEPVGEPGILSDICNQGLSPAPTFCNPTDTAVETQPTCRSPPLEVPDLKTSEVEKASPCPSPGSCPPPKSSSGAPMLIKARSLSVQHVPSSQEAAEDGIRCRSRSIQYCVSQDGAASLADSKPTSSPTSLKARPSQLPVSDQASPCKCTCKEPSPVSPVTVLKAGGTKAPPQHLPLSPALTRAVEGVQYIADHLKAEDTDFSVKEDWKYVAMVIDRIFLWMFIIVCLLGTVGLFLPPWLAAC
Neuronal acetylcholine receptor; alpha4/beta2 (Rattus norvegicus, UniProt P09483+P12390), sequence (P12390 whole entry): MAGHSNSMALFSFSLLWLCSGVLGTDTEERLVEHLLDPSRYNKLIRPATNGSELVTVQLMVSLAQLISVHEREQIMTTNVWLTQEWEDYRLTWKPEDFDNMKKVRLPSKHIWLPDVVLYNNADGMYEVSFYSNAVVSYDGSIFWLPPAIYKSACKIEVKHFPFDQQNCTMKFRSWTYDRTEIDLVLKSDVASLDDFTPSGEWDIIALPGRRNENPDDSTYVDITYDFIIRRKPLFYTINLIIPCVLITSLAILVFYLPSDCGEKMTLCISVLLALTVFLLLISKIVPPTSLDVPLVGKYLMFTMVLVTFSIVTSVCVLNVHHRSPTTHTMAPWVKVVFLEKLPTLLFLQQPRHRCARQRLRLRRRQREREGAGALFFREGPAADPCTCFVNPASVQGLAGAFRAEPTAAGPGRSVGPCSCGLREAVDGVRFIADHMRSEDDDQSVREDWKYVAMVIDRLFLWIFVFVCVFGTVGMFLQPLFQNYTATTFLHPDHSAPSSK

[3] = molecular target: T1, Neuronal acetylcholine receptor; alpha3/beta4 (Homo sapiens, UniProt P30926+P32297); assay: Agonist activity at human […] nAChR expressed in human IMR32 cells assessed as calcium dynamics by FLIPR assay relative to nicotine; type: functional, cell-based; conditions: IMR-32
T1 sequence (P30926 whole entry): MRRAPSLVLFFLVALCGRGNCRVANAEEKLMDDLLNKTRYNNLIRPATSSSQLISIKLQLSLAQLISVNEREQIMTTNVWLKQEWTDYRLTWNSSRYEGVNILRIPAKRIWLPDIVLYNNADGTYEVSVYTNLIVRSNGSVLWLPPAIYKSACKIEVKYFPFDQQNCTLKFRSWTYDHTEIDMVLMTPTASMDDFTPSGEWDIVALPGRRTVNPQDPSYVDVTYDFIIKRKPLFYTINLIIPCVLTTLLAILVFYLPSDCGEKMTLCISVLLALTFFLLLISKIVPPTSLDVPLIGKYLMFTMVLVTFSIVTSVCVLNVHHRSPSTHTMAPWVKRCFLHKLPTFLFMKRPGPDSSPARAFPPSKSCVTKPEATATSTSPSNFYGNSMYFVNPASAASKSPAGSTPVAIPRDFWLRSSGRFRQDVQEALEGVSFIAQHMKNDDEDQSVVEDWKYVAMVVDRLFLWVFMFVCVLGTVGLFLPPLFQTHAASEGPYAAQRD
T1 sequence (P32297 whole entry): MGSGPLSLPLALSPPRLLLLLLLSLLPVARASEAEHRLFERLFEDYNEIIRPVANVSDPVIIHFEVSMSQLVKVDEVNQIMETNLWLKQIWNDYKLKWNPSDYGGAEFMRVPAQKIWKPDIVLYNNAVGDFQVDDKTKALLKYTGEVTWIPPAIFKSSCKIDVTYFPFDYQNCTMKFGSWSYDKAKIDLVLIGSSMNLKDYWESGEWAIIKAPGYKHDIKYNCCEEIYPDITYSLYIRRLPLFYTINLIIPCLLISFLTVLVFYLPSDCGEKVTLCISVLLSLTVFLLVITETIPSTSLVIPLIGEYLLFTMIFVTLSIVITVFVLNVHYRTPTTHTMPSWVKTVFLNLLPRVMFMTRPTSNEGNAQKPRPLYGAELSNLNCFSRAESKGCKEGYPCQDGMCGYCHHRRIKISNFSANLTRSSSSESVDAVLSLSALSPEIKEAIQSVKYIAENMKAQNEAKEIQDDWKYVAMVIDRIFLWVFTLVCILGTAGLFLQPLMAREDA
Summary of the method: (§1)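 Endogenous α3β4* nAChR in the human neuroblastoma line IMR-32. Agonism was measured as intracellular Ca2+ dynamics by FLIPR, testing up to 100 μM. Values are averages of six replicates.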

[4] = molecular target: T2, Neuronal acetylcholine receptor; alpha4/beta2 (Homo sapiens, UniProt P17787+P43681); assay: Agonist activity at human recombinant alpha4beta2 nAChR expressed in human IMR32 cells assessed as calcium dynamics by FLIPR assay relative to nicotine; type: functional, cell-based
T2 sequence (P17787 whole entry): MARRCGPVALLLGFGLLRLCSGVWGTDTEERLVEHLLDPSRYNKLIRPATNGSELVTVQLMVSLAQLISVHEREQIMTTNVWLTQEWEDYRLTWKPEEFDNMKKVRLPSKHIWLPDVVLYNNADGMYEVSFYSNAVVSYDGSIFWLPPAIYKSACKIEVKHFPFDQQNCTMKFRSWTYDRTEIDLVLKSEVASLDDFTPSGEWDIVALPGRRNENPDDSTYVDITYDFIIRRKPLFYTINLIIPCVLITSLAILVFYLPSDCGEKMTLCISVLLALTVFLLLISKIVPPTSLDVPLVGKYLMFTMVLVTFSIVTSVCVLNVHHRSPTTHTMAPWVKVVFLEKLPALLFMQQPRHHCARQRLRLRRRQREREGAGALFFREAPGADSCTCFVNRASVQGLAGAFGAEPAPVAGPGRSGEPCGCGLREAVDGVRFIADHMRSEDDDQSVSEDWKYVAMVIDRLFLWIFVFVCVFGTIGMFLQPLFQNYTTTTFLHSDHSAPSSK
T2 sequence (P43681 whole entry): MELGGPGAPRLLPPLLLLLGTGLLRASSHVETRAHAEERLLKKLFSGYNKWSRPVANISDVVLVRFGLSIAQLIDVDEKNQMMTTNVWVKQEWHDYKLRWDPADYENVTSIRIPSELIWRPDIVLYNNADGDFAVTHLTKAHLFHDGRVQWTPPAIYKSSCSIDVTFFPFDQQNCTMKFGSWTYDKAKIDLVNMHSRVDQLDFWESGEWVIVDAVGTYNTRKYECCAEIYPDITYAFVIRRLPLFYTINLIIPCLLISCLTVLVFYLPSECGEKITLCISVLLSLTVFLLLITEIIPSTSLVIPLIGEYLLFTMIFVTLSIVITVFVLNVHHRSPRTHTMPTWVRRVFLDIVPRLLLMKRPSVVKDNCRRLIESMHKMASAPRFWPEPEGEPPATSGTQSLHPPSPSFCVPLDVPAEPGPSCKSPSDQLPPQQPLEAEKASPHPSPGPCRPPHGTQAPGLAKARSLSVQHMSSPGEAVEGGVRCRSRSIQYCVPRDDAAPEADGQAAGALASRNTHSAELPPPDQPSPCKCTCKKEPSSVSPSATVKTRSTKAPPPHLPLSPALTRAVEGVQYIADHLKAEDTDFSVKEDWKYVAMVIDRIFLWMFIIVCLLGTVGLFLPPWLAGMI
Summary of the method: (§2)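 A cell line expressing human recombinant α4β2 nAChR. Agonism was read as intracellular Ca2+ dynamics by FLIPR. Values are averages of six replicates.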

[5] = molecular target: T2, Neuronal acetylcholine receptor; alpha4/beta2; assay: Agonist activity at human recombinant alpha4beta2 nAChR expressed in human IMR32 cells assessed as calcium dynamics by FLIPR assay; type: functional, cell-based; summary of the method: as §2
[6] = molecular target: T1, Neuronal acetylcholine receptor; alpha3/beta4; assay: Agonist activity at human […] nAChR expressed in human IMR32 cells assessed as calcium dynamics by FLIPR assay; type: functional, cell-based, IMR-32; summary of the method: as §1
Mus musculus [7] = assay: Analgesic activity in mouse assessed hypolocomotion at 65 umol/kg, ip; type: functional, organism-based
Mus musculus [8] = assay: Decrease in body temperature in mouse at 65 umol/kg, ip; type: functional, organism-based
Mus musculus [9] = assay: Toxicity in mouse assessed as behavioral effect at 65 mg/kg, ip; type: organism-based; set-up: dose 65 mg/kg, route intraperitoneal; conditions: in vivo

Row | Compound | Activity (Mus musculus [1]) | Ki [2] [nM] | Activity [3] [%] | Activity [4] [%] | EC50 [5] [nM] | EC50 [6] [nM] | Activity (Mus musculus [7]) | Activity (Mus musculus [8]) | Activity (Mus musculus [9])
1 | Clc1ccc(N2CCC3(CCN3)C2)cn1 (stereo not drawn) | Active | 21 | 23 | 48 | 2500 | 6900 | Active | Active | 
2 | Clc1ccc(OC[C@H]2CCN2)cn1 [TEBANICLINE] |  | 0.048 | 169 | 115 | 20 | 190 |  |  | 
3 | c1cncc(N2CC3CC2CN3)c1 (stereo not drawn) |  |  | 108 |  |  | 6400 |  |  | 
4 | c1cncc(N2CC3CNC3C2)c1 (stereo not drawn) |  | 1.2 | 90 | 122 | 1600 | 6100 |  |  | 
5 | c1cncc(N2CCC3(CCN3)C2)c1 (stereo not drawn) |  | 11 | 4 | 44 | 25000 | > 100000 |  |  | Non-toxic
6 | Clc1ccc(C2CC3CCC2N3)cn1 (stereo not drawn) |  |  | 132 | 154 |  |  |  |  | 
7 | c1cncc(N2CCC3(CCCN3)C2)c1 (stereo not drawn) [TC-2216] |  | 33 | 15 | 20 | > 100000 | > 100000 |  |  | 
8 | Clc1ccc(N2CCC3(CCNC3)C2)cn1 (stereo not drawn) |  | 240 | 2 | 9 | > 100000 | > 100000 |  |  | 
9 | c1cncc(N2CCC3(CCNC3)C2)c1 (stereo not drawn) |  | 74 | 10 | 4 | > 100000 | > 100000 |  |  | 
10 | Clc1ccc(N2CCC3(CCCN3)C2)cn1 (stereo not drawn) |  | 48 | 8 | 6 | > 100000 | > 100000 |  |  | 
